Six compounds from paper PMC6904438 (Biochemistry, 2019) can be followed below.

The target in data set [1] is T1, zebrafish HDAC10 (Danio rerio, UniProt F1QCV2).
T1 sequence (F1QCV2 1-675): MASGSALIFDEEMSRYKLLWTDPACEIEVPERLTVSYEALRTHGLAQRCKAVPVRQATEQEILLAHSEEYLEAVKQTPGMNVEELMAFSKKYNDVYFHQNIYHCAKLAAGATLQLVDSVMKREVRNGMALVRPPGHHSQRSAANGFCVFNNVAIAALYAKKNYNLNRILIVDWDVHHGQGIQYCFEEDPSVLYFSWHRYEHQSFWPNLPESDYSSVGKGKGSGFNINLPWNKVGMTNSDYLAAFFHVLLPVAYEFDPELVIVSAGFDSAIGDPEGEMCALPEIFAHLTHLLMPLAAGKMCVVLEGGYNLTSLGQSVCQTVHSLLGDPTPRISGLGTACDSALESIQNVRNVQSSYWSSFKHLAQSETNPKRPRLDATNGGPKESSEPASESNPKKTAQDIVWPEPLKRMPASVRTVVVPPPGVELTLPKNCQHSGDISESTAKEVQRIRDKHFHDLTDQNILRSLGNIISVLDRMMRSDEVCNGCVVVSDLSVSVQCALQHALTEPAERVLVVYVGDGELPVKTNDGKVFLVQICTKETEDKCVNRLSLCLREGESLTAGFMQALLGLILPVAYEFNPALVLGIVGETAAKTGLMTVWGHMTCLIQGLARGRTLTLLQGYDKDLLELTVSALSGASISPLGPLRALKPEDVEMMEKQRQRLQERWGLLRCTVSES
Description: fixed-point N-acetylputrescine hydrolysis assay. It is filed as biochemical. A digest of the protocol:
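N-acetylputrescine 800 μM added; quenched after 45–60 min with sodium bicarbonate plus dansyl chloride, 50 °C 1 h. Dansylated product quantified by LC-MS; IC50 from logistic nonlinear regression.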

Data set [2] can be described thus: stability in aqueous solution by mass spectrometry. It is filed as physicochemical.
[3] abbreviates: ratio of IC50 values against zebrafish HDAC10.

The IC50 is the concentration at which inhibition is half-maximal. The low end stands for greater potency, the high end for weaker potency. `NCCCNCCCCCC(=O)C(F)(F)F` [compound 1, 7-[(3-aminopropyl)amino]-1,1,1-trifluoroheptan-2-one] returned an IC50 in data set [1] of 80 ± 10 nM. Further, the “fold greater inhibitory potency than methylketone 2 or methoxymethylketone 3” value in data set [1] (setting [3]) is “at least 29 fold”. On to `CC(=O)CCCCCNCCCN` [compound 2, 7-[(3-aminopropyl)amino]heptan-2-one], for which, in data set [1], the IC50 was found to be 2300 ± 200 nM. As to `COCC(=O)CCCCCNCCCN` [compound 3, 7-[(3-aminopropyl)amino]-1-methoxyheptan-2-one], in data set [1], the concentration for half-maximal inhibition (IC50) was 35000 ± 100 nM. On the same count and under the same terms, the result for `NCCCNCCCCCB(O)O` [compound 4, 5-[(3-aminopropyl)amino]pentylboronic acid] reads 400000 ± 70000 nM.

Regarding `NCCCNCCCCCS` [compound 6, 5-[(3-aminopropyl)amino]pentane-1-thiol], the IC50 in data set [1] was 370 ± 20 nM. For the same compound, the “stability in aqueous solution” value in data set [2] was “susceptible to oxidation and begins to forms a disulfide in aqueous solution”.

In turn, `CC(=O)SCCCCCNCCCN` [compound 7, S-{5-[(3-aminopropyl)amino]pentyl} thioacetate] had an IC50 in data set [1] of 30 ± 10 nM. Moreover, in data set [1] (setting [3]), the “fold difference in potencies between inhibitors 7 and 6” value is 12 fold. For the same compound, in data set [2], the “stability in aqueous solution” value is “stable in aqueous solution”.
